These results are taken from ChEMBL document CHEMBL1138202, “Tricyclic pyrazoles. 4. Synthesis and biological evaluation of analogues of the robust and selective CB2 cannabinoid ligand 1-(2',4'-dichlorophenyl)-6-methyl-N-piperidin-1-yl-1,4-dihydroindeno[1,2-c]pyrazole-3-carboxamide” (J Med Chem, 2006).

Assay [1] deals with Cannabinoid receptor 2 (Homo sapiens) (UniProt P34972). Description: Intrinsic activity at CB2 receptor assessed as induction of ERK1/2 phosphorylation in HL60 cells at 10 nM after 10 mins relative to control. The class given is functional, cell-based. A digest of the protocol: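 HL-60 cells in RPMI 1640 with 10% heat-inactivated FBS, 37 °C, 5% CO2, used at 80% confluency. Compounds in medium with 1% DMSO added to the cell suspension for 10 min. Lysates western blotted with anti-phospho-MAPK 1/2 and read by chemiluminescence. Phospho-ERK 1/2 given as mean percentage of vehicle from five separate experiments.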
Sequence of Cannabinoid receptor 2 (Homo sapiens) (P34972 whole entry): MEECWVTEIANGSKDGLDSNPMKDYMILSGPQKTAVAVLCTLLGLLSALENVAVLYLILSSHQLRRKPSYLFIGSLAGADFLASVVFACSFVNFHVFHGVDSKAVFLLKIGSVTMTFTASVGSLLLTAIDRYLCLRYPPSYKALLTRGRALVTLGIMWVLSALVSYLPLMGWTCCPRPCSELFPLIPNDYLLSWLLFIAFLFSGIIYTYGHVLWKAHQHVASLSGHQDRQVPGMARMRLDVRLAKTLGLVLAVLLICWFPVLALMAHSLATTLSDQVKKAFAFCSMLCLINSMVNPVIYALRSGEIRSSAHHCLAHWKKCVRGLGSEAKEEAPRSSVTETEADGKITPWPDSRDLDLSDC

The target in assay [2] is Cannabinoid receptor 1 (Mus musculus, UniProt P47746). Description: Displacement of [3H]CP-55940 from CD1 mouse brain CB1 receptor. Format: tissue-based. Summed up: (§1)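 Male CD-1 mouse brain (minus cerebellum) for CB1 or spleen for CB2, homogenised in ice-cold TME (50 mM Tris-HCl, 1 mM EDTA, 3.0 mM MgCl2, pH 7.4) and centrifuged to membranes. GF/C filtration, scintillation counting. Triplicate, five independent experiments; sigmoid fit IC50 converted to Ki.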
Sequence of Cannabinoid receptor 1 (P47746 whole entry): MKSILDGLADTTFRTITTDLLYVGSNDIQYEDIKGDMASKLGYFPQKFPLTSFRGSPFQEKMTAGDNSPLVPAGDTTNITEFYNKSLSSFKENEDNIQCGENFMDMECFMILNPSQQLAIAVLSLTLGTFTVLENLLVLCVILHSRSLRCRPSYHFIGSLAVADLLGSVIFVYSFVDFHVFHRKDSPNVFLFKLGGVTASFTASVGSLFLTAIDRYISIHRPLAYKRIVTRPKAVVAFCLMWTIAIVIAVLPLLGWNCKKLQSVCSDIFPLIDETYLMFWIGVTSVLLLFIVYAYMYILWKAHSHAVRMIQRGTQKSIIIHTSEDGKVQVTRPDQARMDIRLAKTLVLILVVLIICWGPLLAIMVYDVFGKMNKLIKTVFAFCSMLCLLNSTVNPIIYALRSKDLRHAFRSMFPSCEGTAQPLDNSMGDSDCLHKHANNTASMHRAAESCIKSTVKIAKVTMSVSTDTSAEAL

Assay [3] deals with Cannabinoid receptor 2 (Mus musculus, UniProt P47936). Description: Displacement of [3H]CP-55940 from CD1 mouse spleen CB2 receptor. The class given is tissue-based. A digest of the protocol: as §1
Sequence of Cannabinoid receptor 2 (P47936 whole entry): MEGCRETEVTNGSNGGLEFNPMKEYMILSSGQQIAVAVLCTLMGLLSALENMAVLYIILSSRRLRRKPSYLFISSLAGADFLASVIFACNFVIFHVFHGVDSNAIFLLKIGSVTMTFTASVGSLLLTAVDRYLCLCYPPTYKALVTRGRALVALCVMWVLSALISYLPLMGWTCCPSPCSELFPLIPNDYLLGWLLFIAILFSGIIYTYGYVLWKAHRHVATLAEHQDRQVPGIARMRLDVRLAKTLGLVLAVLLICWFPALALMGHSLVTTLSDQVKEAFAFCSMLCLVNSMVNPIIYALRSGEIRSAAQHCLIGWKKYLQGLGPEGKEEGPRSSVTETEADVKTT
For orientation: Loss of bound radioactivity is the signal in a displacement assay; it reports binding, not function.

Assay [4] concerns the target Cannabinoid receptor (Mus musculus) (UniProt P47746+P47936). Description: Selectivity for CD1 mouse CB2 receptor over CB1 receptor. Format: protein assay.

SMILES strings stand for the structures.

Sequence of Cannabinoid receptor (Mus musculus) (P47746 whole entry, looked up): as the sequence (P47746 whole entry) above
Sequence of Cannabinoid receptor (Mus musculus) (P47936 whole entry, looked up): as the sequence (P47936 whole entry) above

By Ki is commonly meant a measure of affinity in units of concentration, obtained from inhibition or displacement. Low values mean higher affinity, high ones lower affinity. In the case of `Cc1ccc2c(c1)Cc1c(C(=O)Nc3ccccc3)nn(-c3ccc(Cl)cc3Cl)c1-2`, the Activity in assay [1] (HL-60) is 125%; in assay [1] (HL-60, filed as agonist), “Agonist”. The Ki in assay [2] is 2410 nM; in assay [3], 32.8 nM. In assay [4], the Ratio Ki was determined as 73.

With `Cc1cc2c(cc1Cl)-c1c(c(C(=O)NN3CCCCC3)nn1-c1ccc(Cl)cc1Cl)C2`, in assay [3], the affinity corresponds to a Ki of 200 nM. The Ratio Ki in assay [4] was 4.6.

Take `Cc1ccc2c(c1)Cc1c(C(=O)NNc3ccc([N+](=O)[O-])cc3)nn(-c3ccc(Cl)cc3Cl)c1-2`: the values for the Ki in assay [2] and in assay [3] were 4500 nM and 2120 nM, respectively. For the same compound, the Ratio Ki in assay [4] was found to be 2.

As for `Cc1ccc2c(c1)Cc1c(C(=O)Nc3ccc(Cl)cc3)nn(-c3ccc(Cl)cc3Cl)c1-2`, the figures for the Ki in assay [2] and in assay [3] were greater than 10000 nM and 177 nM, respectively.

As for `CCCCCCC(C)(C)c1ccc(C2CC(O)CC[C@H]2CCCO)c(O)c1` (single isomer, unassigned) [CP-55940], the figures for the Ki in assay [2] and in assay [3] were 1.5 nM and 1.11 nM, respectively.

For `Cc1ccc2c(c1)Cc1c(C(=O)NC3CCCCC3)nn(-c3ccc(Cl)cc3Cl)c1-2`, the Activity in assay [1] (HL-60) was 61.3%; in assay [1] (HL-60, filed as agonist), “Agonist”. The Ki in assay [2] came to 900 nM; in assay [3], 7.6 nM. Moreover, the Ratio Ki in assay [4] came to 118.

Turning to `COc1ccc(NC(=O)c2nn(-c3ccc(Cl)cc3Cl)c3c2Cc2cc(C)ccc2-3)cc1`, the Ki was greater than 10000 nM in assay [2] and 114 nM in assay [3].

In the case of `Cc1ccc2c(c1)Cc1c(C(=O)NNc3ccc(Cl)cc3)nn(-c3ccc(Cl)cc3Cl)c1-2`, the results for the Ki in assay [2] and in assay [3] were greater than 10000 nM and greater than 5000 nM, respectively.

Regarding `Cc1ccc2c(c1)Cc1c(C(=O)Nc3ccc(Cl)c(Cl)c3)nn(-c3ccc(Cl)cc3Cl)c1-2`, the inhibition constant Ki in assay [2] and in assay [3] was greater than 10000 nM each time.

As for `Cc1ccc(Cn2nc(C(=O)N[C@@H]3C(C)(C)[C@@H]4CC[C@@]3(C)C4)cc2-c2ccc(Cl)c(C)c2)cc1`, the Ratio Ki in assay [4] was 250.

Take `Cc1ccc(NC(=O)c2nn(-c3ccc(Cl)cc3Cl)c3c2Cc2cc(C)ccc2-3)cc1`: the figures for the inhibitory constant (Ki) in assay [2] and in assay [3] were greater than 5000 nM and 74 nM, respectively.

Turning to `Cc1ccc2c(c1)Cc1c(C(=O)Nc3ccc(C(F)(F)F)cc3)nn(-c3ccc(Cl)cc3Cl)c1-2`, the Ki in assay [2] is greater than 10000 nM; in assay [3], greater than 5000 nM.

In the case of `Cc1ccc2c(c1)Cc1c(C(=O)Nc3ccc(F)cc3)nn(-c3ccc(Cl)cc3Cl)c1-2`, the Ki was greater than 5000 nM in assay [2] and 61 nM in assay [3].

For the compound `Cc1ccc2c(c1)Cc1c(C(=O)NNc3ccccc3)nn(-c3ccc(Cl)cc3Cl)c1-2`, the Ki worked out at 2280 nM in assay [2] and 63 nM in assay [3]. In assay [4], the Ratio Ki is 36.

`COc1ccc(NNC(=O)c2nn(-c3ccc(Cl)cc3Cl)c3c2Cc2cc(C)ccc2-3)cc1`: the Ki in assay [2] was greater than 5000 nM; in assay [3], 3000 nM.

For the compound `Cc1ccc2c(c1)Cc1c(C(=O)NN3CCCCC3)nn(-c3ccc(Cl)cc3Cl)c1-2`, the Activity in assay [1] (HL-60) is 83%; in assay [1] (HL-60, filed as agonist), “Agonist”. Further, the Ki was 363 nM in assay [2] and 0.037 nM in assay [3]. In addition, the Ratio Ki in assay [4] was found to be 9810.

Take `O=C(NN1CCCCC1)c1nn(-c2ccc(Cl)cc2Cl)c2c1Cc1cc(Cl)ccc1-2`: the Activity was 65% in assay [1] (HL-60) and “Agonist” in assay [1] (HL-60, filed as agonist). Moreover, the Ratio Ki in assay [4] came to 6030.

For `Cc1ccc2c(c1)Cc1c(C(=O)Nc3ccc(Cl)cc3Cl)nn(-c3ccc(Cl)cc3Cl)c1-2`, the values for the Ki in assay [2] and in assay [3] were 2630 nM and greater than 5000 nM, respectively.

Turning to `Cc1cc2c(cc1Cl)Cc1c(C(=O)NN3CCCCC3)nn(-c3ccc(Cl)cc3Cl)c1-2`, the Ratio Ki in assay [4] was 14.

In the case of `Cc1cc2c(cc1Cl)-c1c(c(C(=O)NC3CCCCC3)nn1-c1ccc(Cl)cc1Cl)C2`, the Ratio Ki in assay [4] was 33.
